From ChEMBL document CHEMBL1122950, “Structure-activity relationships of C-terminal tri- and tetrapeptide fragments that inhibit gastrin activity” (J Med Chem, 1985)
Activity calls are given as the source filed them. The rule behind the calls is not given here. Where a SMILES comes first, the peptide text is derived from it.

target: T1, Gastrin/cholecystokinin type B receptor (Rattus norvegicus) (UniProt P30553); experiment: Inhibition of gastrin stimulated acid secretion in in situ perfused rat stomach; format: functional, tissue-based
T1 sequence (whole entry): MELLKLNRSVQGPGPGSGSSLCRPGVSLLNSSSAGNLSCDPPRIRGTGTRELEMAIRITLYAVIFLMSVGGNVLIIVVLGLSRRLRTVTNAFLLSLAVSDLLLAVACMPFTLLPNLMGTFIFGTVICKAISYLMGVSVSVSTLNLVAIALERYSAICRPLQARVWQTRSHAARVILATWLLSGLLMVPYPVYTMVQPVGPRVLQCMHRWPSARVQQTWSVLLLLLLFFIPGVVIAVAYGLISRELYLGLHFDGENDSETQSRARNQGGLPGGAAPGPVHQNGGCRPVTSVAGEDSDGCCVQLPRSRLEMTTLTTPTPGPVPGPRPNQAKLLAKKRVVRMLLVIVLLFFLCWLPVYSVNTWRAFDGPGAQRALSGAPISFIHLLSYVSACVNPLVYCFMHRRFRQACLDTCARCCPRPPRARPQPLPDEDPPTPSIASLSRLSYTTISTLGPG
In short: (§1)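 In situ perfused stomach (Ghosh and Schild method) in urethane-anesthetized rats, with urethane given ip, or im and ip for some analogues. Acid secretion was stimulated by gastrin and test peptides were given in vivo. Antagonism is expressed as ED50 in μM/kg.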

SMILES	ED50
CC(C)C[C@H](NC(=O)[C@H](Cc1c[nH]c2ccccc12)NC(=O)OC(C)(C)C)C(=O)N[C@@H](CC(N)=O)C(=O)O (HELM PEPTIDE1{[CC(C)(C)OC(=O)[*:2]].W.L.N}$$$$V2.0)	19 µmol/kg
CCCN(CCC)C(=O)C(CCC(=O)O)NC(=O)c1ccccc1 (stereo not given)	350 µmol/kg
CC(C)(C)OC(=O)N[C@@H](Cc1c[nH]c2ccccc12)C(=O)N1CCC[C@H]1C(=O)N[C@@H](CC(=O)O)C(N)=O (HELM PEPTIDE1{[CC(C)(C)OC(=O)[*:2]].W.P.D.[am]}$$$$V2.0)	15 µmol/kg
CC(C)C[C@H](NC(=O)[C@H](Cc1c[nH]c2ccccc12)NC(=O)OC(C)(C)C)C(=O)N[C@H](CC(=O)O)C(N)=O	17 µmol/kg
CSCC[C@H](NC(=O)[C@H](Cc1c[nH]c2ccccc12)NC(=O)OC(C)(C)C)C(=O)N[C@@H](CC(=O)O)C(N)=O (HELM PEPTIDE1{[CC(C)(C)OC(=O)[*:2]].W.M.D.[am]}$$$$V2.0)	14 µmol/kg
O=C(N[C@@H](Cc1c[nH]c2ccccc12)C(=O)O)c1ccc(Cl)cc1	170 µmol/kg
C[C@H](NC(=O)[C@H](Cc1c[nH]c2ccccc12)NC(=O)OC(C)(C)C)C(=O)N[C@@H](CC(=O)O)C(N)=O (HELM PEPTIDE1{[CC(C)(C)OC(=O)[*:2]].W.A.D.[am]}$$$$V2.0)	30 µmol/kg
CC[C@H](C)[C@H](NC(=O)[C@H](Cc1c[nH]c2ccccc12)NC(=O)OC(C)(C)C)C(=O)N[C@@H](CC(=O)O)C(N)=O (HELM PEPTIDE1{[CC(C)(C)OC(=O)[*:2]].W.I.D.[am]}$$$$V2.0)	25 µmol/kg
CC(C)(C)OC(=O)N[C@@H](Cc1c[nH]c2ccccc12)C(=O)N[C@@H](Cc1ccccc1)C(=O)N[C@@H](CC(=O)O)C(N)=O (HELM PEPTIDE1{[CC(C)(C)OC(=O)[*:2]].W.F.D.[am]}$$$$V2.0)	26.5 µmol/kg
CSCC[C@H](NC(=O)[C@H](Cc1c[nH]c2ccccc12)NC(=O)CNC(=O)OC(C)(C)C)C(=O)N[C@@H](CC(=O)O)C(N)=O (HELM PEPTIDE1{[CC(C)(C)OC(=O)[*:2]].G.W.M.D.[am]}$$$$V2.0)	8 µmol/kg
CC(C)C[C@H](NC(=O)[C@H](Cc1c[nH]c2ccccc12)NC(=O)OC(C)(C)C)C(=O)N[C@@H](CC(=O)O)C(=O)N(C)C (HELM PEPTIDE1{[CC(C)(C)OC(=O)[*:2]].W.L.D.[CN(C)[*:1]]}$$$$V2.0)	10 µmol/kg
CC(C)C[C@H](NC(=O)[C@H](Cc1c[nH]c2ccccc12)NC(=O)OC(C)(C)C)C(=O)N[C@@H](C)C(N)=O (HELM PEPTIDE1{[CC(C)(C)OC(=O)[*:2]].W.L.A.[am]}$$$$V2.0)	150 µmol/kg
CCCC[C@H](NC(=O)[C@H](Cc1c[nH]c2ccccc12)NC(=O)OC(C)(C)C)C(=O)N[C@@H](CC(=O)O)C(N)=O (HELM PEPTIDE1{[CC(C)(C)OC(=O)[*:2]].W.[Nle].D.[am]}$$$$V2.0)	14 µmol/kg
CC(C)C[C@H](NC(=O)[C@H](Cc1c[nH]c2ccccc12)NC(=O)OC(C)(C)C)C(=O)N[C@@H](CC(=O)O)C(=O)O (HELM PEPTIDE1{[CC(C)(C)OC(=O)[*:2]].W.L.D}$$$$V2.0)	27.3 µmol/kg
CC(C)(C)OC(=O)N[C@@H](Cc1c[nH]c2ccccc12)C(=O)NCC(=O)N[C@@H](CC(=O)O)C(N)=O (HELM PEPTIDE1{[CC(C)(C)OC(=O)[*:2]].W.G.D.[am]}$$$$V2.0)	60 µmol/kg
CC(C)C[C@H](NC(=O)[C@H](Cc1c[nH]c2ccccc12)NC(=O)OC(C)(C)C)C(=O)N[C@@H](CCC(=O)O)C(N)=O (HELM PEPTIDE1{[CC(C)(C)OC(=O)[*:2]].W.L.E.[am]}$$$$V2.0)	11 µmol/kg
CC(C)CC(NC(=O)[C@H](Cc1c[nH]c2ccccc12)NC(=O)OC(C)(C)C)C(=O)N[C@@H](CC(=O)O)C(N)=O (stereo not given in full)	15 µmol/kg
CC(C)C[C@H](NC(=O)[C@H](Cc1c[nH]c2ccccc12)NC(=O)OCc1ccccc1)C(=O)N[C@@H](CC(=O)O)C(N)=O (HELM PEPTIDE1{[O=C(OCc1ccccc1)[*:2]].W.L.D.[am]}$$$$V2.0)	38 µmol/kg

species on record: Rattus norvegicus; experiment: Inhibition of gastrin stimulated acid secretion in the in situ perfused rat stomach; Inactive; format: functional, organism-based; in short: as §1

SMILES	ED50
CSCC[C@H](NC(=O)[C@H](Cc1c[nH]c2ccccc12)NC(=O)OC(C)(C)C)C(=O)N[C@@H](CC(=O)OCc1ccccc1)C(N)=O (HELM PEPTIDE1{[CC(C)(C)OC(=O)[*:2]].W.M.D.[am]}|CHEM1{[c1ccc(CO[*:1])cc1]}$PEPTIDE1,CHEM1,4:R3-1:R1$$$V2.0)	inactive
CC(C)C[C@H](NC(=O)[C@H](Cc1c[nH]c2ccccc12)NC(=O)OC(C)(C)C)C(=O)N[C@@H](CC(=O)OCc1ccccc1)C(N)=O (HELM PEPTIDE1{[CC(C)(C)OC(=O)[*:2]].W.L.D.[am]}|CHEM1{[c1ccc(CO[*:1])cc1]}$PEPTIDE1,CHEM1,4:R3-1:R1$$$V2.0)	inactive
